Laboratory results reported in ChEMBL document CHEMBL3421610, “Antimalarial activity of 4-amidinoquinoline and 10-amidinobenzonaphthyridine derivatives” (J Med Chem, 2015).
Converted amounts (≈) assume the structure as drawn. The source made the active and inactive calls. The rule behind the calls is not given here.

Assays:
[1] = Half life in human liver microsomes at 1 uM by LC/MS analysis; type: ADME
Summary of the method: (§1)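 Compound at 1 µM final, diluted from […], with 0.5 mg/mL pooled human or mouse liver microsomes, NADP, MgCl2 and 0.1 M PBS pH 7.4. Reaction started with 1 U/mL G6PD and shaken at 37 °C. Aliquots quenched in cold acetonitrile at 0, 10, 20, 30 and 60 min and quantified by LC/MS. Half-life from log plot of total ion chromatogram area remaining.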

[2] = Half life in mouse liver microsomes at 1 uM by LC/MS analysis; type: ADME; summary of the method: as §1
Plasmodium falciparum [3] = test: Antimalarial activity against chloroquine-sensitive Plasmodium falciparum D6 assessed as growth inhibition after 18 hrs by [3H]-hypoxanthine uptake assay; type: functional, organism-based
Summary of the method: (§2)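 P. falciparum clones D6, W2 and TM91C235; modified semiautomated microdilution. Compounds in DMSO, diluted in RPMI 1640 with 10% human plasma, tested over (1.56-100) x 10^-9 M; final DMSO 0.25-0.5%. Inoculum 0.5% parasitemia, 1% hematocrit. 24 h incubation, then [3H]-hypoxanthine added, further 18 h. Harvested and read by scintillation counting; IC50 by nonlinear regression.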

Plasmodium falciparum [4] = test: Antimalarial activity against chloroquine-resistant Plasmodium falciparum W2 assessed as growth inhibition after 18 hrs by [3H]-hypoxanthine uptake assay; type: functional, organism-based; summary of the method: as §2
Plasmodium falciparum [5] = test: Antimalarial activity against chloroquine-resistant Plasmodium falciparum C235 assessed as growth inhibition after 18 hrs by [3H]-hypoxanthine uptake assay; type: functional, organism-based; summary of the method: as §2
HepG2 = test: Cytotoxicity against human HepG2 cells after 48 hrs by MTT assay; type: cell-based; details: HepG2, 48 h
Summary of the method: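 HepG2 cells in supplemented MEM, plated at 9570 cells/well in 384-well format and incubated overnight at 37 °C, 5% CO2. Twelve duplicate 1.6-fold dilutions, 57–10,000 ng/ml, incubated 48 h. MTT added for 1 h at room temperature in the dark, formazan dissolved in acidified isopropanol, absorbance read. IC50 by sigmoidal variable-slope nonlinear regression; tryptanthrin control.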

hERG (KCNH2) = hERG (KCNH2) (Homo sapiens, UniProt Q12809); test: Inhibition of human ERG expressed in CHL cells assessed as tail current at 10 uM after 7 mins by patch clamp assay relative to control; type: cell-based; details: CHL cells expressing human ERG
Plasmodium berghei [6] = test: Antimalarial activity against erythrocytic stage of chloroquine resistant Plasmodium berghei ANKA infected in mouse assessed as cure rate at 60 mg/kg, po qd administered on day 3, 4 and 5 post infection measured 3 times per week for 30 days, starting from day 3 by Thompson test; type: functional, organism-based; set-up: dose 60 mg/kg
Summary of the method: (§3)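 Male mice of 16-20 g inoculated intraperitoneally with 5 x 10^6 erythrocytes infected with CQ-resistant P. berghei ANKA. Drug given orally as a suspension once daily on days 3, 4 and 5 post-infection, five mice per dose. Blood films from day 3, three times weekly for 30 days. Cure means parasite-negative on day 30 or surviving 30 days. Mice losing >20% body weight sacrificed.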

Plasmodium berghei [7] = test: Antimalarial activity against erythrocytic stage of chloroquine resistant Plasmodium berghei ANKA infected in mouse assessed as cure rate at 15 mg/kg, po qd administered on day 3, 4 and 5 post infection measured 3 times per week for 30 days, starting from day 3 by Thompson test; type: functional, organism-based; set-up: dose 15 mg/kg; summary of the method: as §3
Salmonella typhi = test: Mutagenicity in Salmonella typhi by Ames test; type: toxicity, organism-based; details: salmonella enterica subsp. enterica […]
Mus musculus = test: Toxicity in mouse infected with erythrocytic stage of chloroquine resistant Plasmodium berghei ANKA up to 160 mg/kg, po qd administered on day 3, 4 and 5 post infection measured over 30 days; type: organism-based, Erythrocyte; set-up: dose 160 mg/kg, route oral; details: in vivo, 720 h
Summary of the method: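 Male mice of 16-20 g infected intraperitoneally with CQ-resistant P. berghei ANKA (5 x 10^6 infected erythrocytes). Oral dosing once daily on days 3-5, five mice per group. Animals followed for 30 days by blood films; mice losing >20% body weight sacrificed.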

Plasmodium berghei [8] = test: Antimalarial activity against erythrocytic stage of chloroquine resistant Plasmodium berghei ANKA infected in mouse assessed as cure rate at 160 mg/kg, po qd administered on day 3, 4 and 5 post infection measured 3 times per week for 30 days, starting from day 3 by Thompson test; type: functional, organism-based; set-up: dose 160 mg/kg; summary of the method: as §3
Plasmodium berghei [9] = test: Antimalarial activity against erythrocytic stage of chloroquine resistant Plasmodium berghei ANKA infected in mouse assessed as parasite clearance at 160 mg/kg, po qd administered on day 3, 4 and 5 post infection measured on day 2 to 7 post last dose; type: functional, organism-based; set-up: dose 160 mg/kg
Summary of the method: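 Male mice of 16-20 g inoculated intraperitoneally with 5 x 10^6 erythrocytes infected with CQ-resistant P. berghei ANKA. Drug given orally as a suspension once daily on days 3, 4 and 5 post-infection, five mice per dose. Parasitemia followed by blood films from day 3, three times weekly for 30 days; infected untreated mice served as negative controls.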

Plasmodium berghei [10] = test: Antimalarial activity against erythrocytic stage of chloroquine resistant Plasmodium berghei ANKA infected in mouse assessed as cure rate at 120 mg/kg, po qd administered on day 3, 4 and 5 post infection measured 3 times per week for 30 days, starting from day 3 by Thompson test; type: functional, organism-based; set-up: dose 120 mg/kg; summary of the method: as §3

Chain of hERG (KCNH2) (Q12809 whole entry): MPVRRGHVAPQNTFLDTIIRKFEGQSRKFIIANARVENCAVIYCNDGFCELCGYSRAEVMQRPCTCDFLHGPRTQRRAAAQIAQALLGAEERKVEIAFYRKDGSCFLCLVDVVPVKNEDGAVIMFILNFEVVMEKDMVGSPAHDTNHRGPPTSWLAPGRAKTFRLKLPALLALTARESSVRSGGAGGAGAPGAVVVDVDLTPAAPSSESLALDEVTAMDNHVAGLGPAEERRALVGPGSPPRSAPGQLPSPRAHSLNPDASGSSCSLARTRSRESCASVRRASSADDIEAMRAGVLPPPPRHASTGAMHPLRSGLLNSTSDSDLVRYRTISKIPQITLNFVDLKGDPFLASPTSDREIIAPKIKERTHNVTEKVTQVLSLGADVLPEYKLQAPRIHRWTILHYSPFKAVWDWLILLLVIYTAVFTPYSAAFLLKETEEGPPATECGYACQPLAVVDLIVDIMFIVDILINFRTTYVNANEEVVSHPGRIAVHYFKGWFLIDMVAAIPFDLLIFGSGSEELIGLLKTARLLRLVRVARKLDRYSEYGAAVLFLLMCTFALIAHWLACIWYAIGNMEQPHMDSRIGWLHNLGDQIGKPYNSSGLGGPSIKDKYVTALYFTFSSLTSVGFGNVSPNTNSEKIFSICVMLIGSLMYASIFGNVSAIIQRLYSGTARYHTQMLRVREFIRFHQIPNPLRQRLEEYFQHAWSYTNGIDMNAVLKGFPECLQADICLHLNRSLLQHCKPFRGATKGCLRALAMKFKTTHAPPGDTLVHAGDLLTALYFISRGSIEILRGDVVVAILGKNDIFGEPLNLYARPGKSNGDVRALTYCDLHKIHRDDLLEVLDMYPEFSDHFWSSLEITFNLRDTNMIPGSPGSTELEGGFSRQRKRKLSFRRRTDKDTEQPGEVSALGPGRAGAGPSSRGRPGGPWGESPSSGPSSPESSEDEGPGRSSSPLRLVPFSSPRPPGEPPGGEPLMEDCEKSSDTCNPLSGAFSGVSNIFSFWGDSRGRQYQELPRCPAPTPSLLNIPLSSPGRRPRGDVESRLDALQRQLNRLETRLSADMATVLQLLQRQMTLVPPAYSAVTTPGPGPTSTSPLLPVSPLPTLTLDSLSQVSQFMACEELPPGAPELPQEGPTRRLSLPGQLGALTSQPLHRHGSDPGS

Row | SMILES | half-life at 1 µM [1] [min] | half-life at 1 µM [2] [min] | IC50 (Plasmodium falciparum [3]) [µM] | IC50 (Plasmodium falciparum [4]) [µM] | IC50 (Plasmodium falciparum [5]) [µM] | IC50 (HepG2) [µg/mL] | inhibition at 7 min, 10 µM (hERG (KCNH2)) [%] | Activity (Plasmodium berghei [6]) | Activity (Plasmodium berghei [7]) | Activity (Salmonella typhi) | Activity (Mus musculus) | Activity (Plasmodium berghei [8]) | Activity (Plasmodium berghei [9]) | Activity (Plasmodium berghei [10])
1 | COc1ccc2nc3cc(Cl)ccc3c(N/C(=N/CCCN(C)C)c3ccc(Cl)cc3)c2n1 | 32 | > 60 | 0.0028 | 0.0066 | 0.0043 | 2.51 (≈ 5.2 µM) | 77 | Active | Active | Non-toxic | Non-toxic |  |  | 
2 | C/C(=N/c1ccnc2cc(Cl)ccc12)NC1CCN(C(C)C)CC1 | > 60 | > 60 | 0.108 | 0.166 | 0.134 | 5.71 (≈ 16.6 µM) |  |  |  |  | Non-toxic | inactive | Active | 
3 | CCN(CC)CCCCN/C(=N\c1ccnc2cc(Cl)ccc12)C(C)C | 55 | 42 | 0.061 | 0.254 | 0.125 | 5.01 (≈ 13.4 µM) | 54.6 |  |  |  | Non-toxic | Active |  | 
4 | COc1ccc2nc3cc(Cl)ccc3c(N/C(=N/CCCN(C)C)c3ccccc3)c2n1 | 18 | 44 | 0.0018 | 0.00198 | 0.0017 | 5.78 (≈ 12.9 µM) | 48.9 | Active |  |  | Non-toxic |  |  | Active
5 | CN(C)CCCN/C(=N\c1ccnc2cc(Cl)ccc12)c1ccc(Cl)cc1 | 48 | 35 | 0.002 | 0.0029 | 0.0011 | 1.93 (≈ 4.8 µM) | 115 |  |  | Non-toxic |  |  |  | 
6 | CC(C)/C(=N/c1ccnc2cc(Cl)ccc12)NCCCCN1CCCCC1 | 29 | 31 | 0.0075 | 0.0186 | 0.012 | 5.71 (≈ 14.8 µM) | 33 |  |  |  | Non-toxic |  |  | Active
7 | COc1ccc2nc3cc(Cl)ccc3c(N/C(C)=N/CCCN3CCCCC3)c2n1 | 14 | 15 | 0.008 | 0.0249 | 0.0131 | 2.81 (≈ 6.59 µM) | 94.5 |  |  |  | Non-toxic |  |  | Active
8 | CCN(CC)CCC/N=C(\C)Nc1c2ccc(Cl)cc2nc2ccc(OC)nc12 | 33 | 29 | 0.0176 | 0.041 | 0.0266 | 2.06 (≈ 4.97 µM) | 100 |  |  |  | Non-toxic |  |  | Active
9 | CCN(CC)CCCCN/C(C)=N\c1ccnc2cc(Cl)ccc12 | > 60 | > 60 | 0.0249 | 0.0983 | 0.026 | 2.68 (≈ 7.73 µM) |  |  |  |  | Non-toxic | inactive | Active | 
10 | COc1ccc2nc3cc(Cl)ccc3c(N/C(=N/CCCN3CCCCC3)c3ccccc3)c2n1 | 9 | 12 | 0.0051 | 0.0033 | 0.0043 | 2.56 (≈ 5.25 µM) | 80 |  |  |  | Non-toxic |  |  | Active
11 | CCN(CC)CC(C)(C)C/N=C(/Nc1c2ccc(Cl)cc2nc2ccc(OC)nc12)c1ccccc1 | > 60 | > 60 | 0.0218 | 0.061 | 0.0297 | > 24.2 | 10 | Active | Active |  | Non-toxic |  |  | 
12 | C/C(=N/c1ccnc2cc(Cl)ccc12)NC1CCN(Cc2ccccc2)CC1 | > 60 | > 60 | 0.056 | 0.199 | 0.087 | 8.07 (≈ 20.5 µM) |  |  |  |  | Non-toxic | inactive | Active | 
13 | COc1ccc2nc3cc(Cl)ccc3c(N/C(C)=N/CCCN(C)C)c2n1 | > 60 | 42 | 0.026 | 0.1 | 0.0513 | 18.1 (≈ 46.8 µM) | 91.5 |  |  |  | Non-toxic |  |  | Active
14 | CC(C)/C(=N/c1ccnc2cc(Cl)ccc12)NCCCN1CCCCC1 | 29 | 43 | 0.034 | 0.091 | 0.056 | > 24.2 | 74.5 |  |  |  | Non-toxic | Active |  | 
15 | CCN(CC)CCN/C(=N\c1ccnc2cc(Cl)ccc12)C(C)C | > 60 | 12 | 0.054 | 0.097 | 0.052 | 12.7 (≈ 36.6 µM) |  |  |  |  | Toxic | Active |  | 
16 | C/C(=N/c1ccnc2cc(Cl)ccc12)NCCCCN1CCCCC1 | > 60 | > 60 | 0.062 | 0.126 | 0.064 | 9.81 (≈ 27.3 µM) |  |  |  |  | Non-toxic | inactive | Active | 
